Here are results for 13 compounds from ChEMBL document CHEMBL3779764, “Identification and Structure-Activity Relationships of Diarylhydrazides as Novel Potent and Selective Human Enterovirus Inhibitors” (J Med Chem, 2016).

Calls of active or inactive are those of the source. No cut-off for these calls is given here.

Data set [1] is described as follows: Cytotoxicity against african green monkey Vero cells assessed as reduction in cell viability after 24 to 36 hrs by MTS-based CPE reduction assay. The note with it: chlorocebus sabaeus. The procedure, abridged:
(§1)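 Noninfected Vero or RD cells exposed to serial compound dilutions under the CPE-assay conditions (37 °C, 24-36 h). Viability measured by MTS/PMS absorbance at 498 nm. CC50 is the concentration causing 50% death of noninfected cells.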
On the technique in general: Formazan colour is commonly taken as a measure of viable cells.

Data set [2] deals with Enterovirus A71. The data set can be described thus: Antiviral activity against Human enterovirus 71 infected in monkey African green Vero cells by MTS-based CPE reduction assay. The note with it: Enterovirus A, Vero; read-out: EC50. It counts as functional, organism-based. An outline of the steps: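 Vero cells (5 × 10^5) seeded, then given serial compound dilutions plus 100 TCID50 EV71. Incubated at 37 °C for 24-36 h until complete CPE in the virus-infected, compound-free control. Viability read by MTS/PMS at 498 nm. EC50 is the concentration inhibiting virus-induced CPE by 50%. At least three repeats.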

Data set [3] is described as follows: Selectivity index, ratio of CC50 for african green monkey Vero cells to EC50 for Enterovirus 71. It counts as toxicity, cell-based. The note with it: read-out: Ratio CC50/EC50. An outline of the steps: (§2)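 Selectivity index is CC50/EC50, both taken from MTS-based CPE reduction assays in the same cell line (Vero or RD).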
Another data set has as its system Coxsackievirus B1. In words: Antiviral activity against Human coxsackievirus B1 infected in african green monkey Vero cells after 24 to 36 hrs by MTS-based CPE reduction assay. Type of data set: functional, organism-based. The note with it: Enterovirus B. An outline of the steps:
(§3)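 Vero cells infected with the coxsackievirus B serotype in the presence of serial compound dilutions. CPE reduction read by MTS/PMS absorbance at 498 nm after 24-36 h at 37 °C. EC50 is the concentration giving 50% CPE inhibition. Mean ± standard deviation of at least three independent experiments.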

In the next data set the test system is Coxsackievirus B2. The data set can be described thus: Antiviral activity against Human coxsackievirus B2 infected in african green monkey Vero cells after 24 to 36 hrs by MTS-based CPE reduction assay. It counts as functional, organism-based. The note with it: Enterovirus B. An outline of the steps: as §3
The subject of data set [4] is Enterovirus A71. The data set can be described thus: Antiviral activity against Enterovirus 71 infected in human RD cells after 24 to 36 hrs by MTS-based CPE reduction assay. Type of data set: functional, organism-based. The note with it: Enterovirus A, RD; read-out: EC50. The procedure, abridged:
(§4)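 RD cells given serial compound dilutions with EV71. Incubated at 37 °C for 24-36 h until full CPE in the virus control. Viability read by MTS/PMS at 498 nm. EC50 is the concentration giving 50% inhibition of virus-induced CPE. At least three independent experiments.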

The test system of data set [5] is RD. In words: Cytotoxicity against human RD cells assessed as reduction in cell viability after 24 to 36 hrs by MTS-based CPE reduction assay. Type of data set: functional. The procedure, abridged:
as §1

Data set [6] can be described thus: Selectivity index, ratio of CC50 for human RD cells to EC50 for Enterovirus 71. It counts as toxicity, cell-based. The note with it: read-out: Ratio CC50/EC50. The procedure, abridged:
as §2

The next data set has as its system Coxsackievirus B3. In words: Antiviral activity against Human coxsackievirus B3 infected in african green monkey Vero cells after 24 to 36 hrs by MTS-based CPE reduction assay. It counts as functional, organism-based. The note with it: Enterovirus B. The procedure, abridged: as §3
Another data set relates to Coxsackievirus B4. The data set can be described thus: Antiviral activity against Human coxsackievirus B4 infected in african green monkey Vero cells by after 24 to 36 hrs MTS-based CPE reduction assay. It counts as functional, organism-based. The note with it: Enterovirus B. An outline of the steps:
as §3

In another data set the test system is Coxsackievirus B5. The data set can be described thus: Antiviral activity against Human coxsackievirus B5 infected in african green monkey Vero cells after 24 to 36 hrs by MTS-based CPE reduction assay. It counts as functional, organism-based. The note with it: Enterovirus B. The procedure, abridged:
as §3

The subject of another data set is Coxsackievirus B6. The data set can be described thus: Antiviral activity against Human coxsackievirus B6 infected in african green monkey Vero cells after 24 to 36 hrs by MTS-based CPE reduction assay. Type of data set: functional, organism-based. The note with it: Enterovirus B. An outline of the steps: as §3
The test system of data set [7] is Enterovirus A71. In words: Induction of stabilization of Human enterovirus 71 capsid protein assessed as increase in temperature for achieving equal staining of viral genome at 50 ug/ml by SYBR green fluorescent assay. The procedure, abridged:
(§5)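 SYBR green I and II added at 3× with RNase inhibitor at 1 U/µL. Mixture heated 37–70 °C in 1 °C steps, 2 min each, then cooled to 36 °C for 2 min while fluorescence was read.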

Data set [8] deals with RD. The data set can be described thus: Inhibition of human enterovirus 71 capsid assessed as reduction in viral replication at early stages infected in human RD cells at 20 ug/ml. It counts as cell-based. The note with it: Enterovirus A71. The procedure, abridged:
(§6)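 Time-of-addition test in RD cells infected with EV71 at MOI 0.01. Compound was added at set times relative to infection (0.05 or 20 µg/mL).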

Data set [9] has as its system Enterovirus A71. In words: Antiviral activity against Human enterovirus 71 infected in human RD cells after 24 to 36 hrs. Type of data set: functional, organism-based. The note with it: Enterovirus A. An outline of the steps: as §4
Data set [10] deals with Enterovirus A71. The data set can be described thus: Induction of stabilization of Human enterovirus 71 capsid protein assessed as increase in temperature for achieving equal staining of viral genome at 5 ug/ml by SYBR green fluorescent assay. The procedure, abridged: as §5
Data set [11] concerns RD. The data set can be described thus: Cytotoxicity against human RD cells infected with human enterovirus 71 measured during a single replication cycle. Type of data set: cell-based.
Data set [12] concerns RD. In words: Inhibition of human enterovirus 71 capsid assessed as reduction in viral replication at early stages infected in human RD cells at 0.05 ug/ml. It counts as cell-based. The note with it: Enterovirus A71. The procedure, abridged: as §6
In data set [13] the test system is Enterovirus A71. In words: Antiviral activity against Human enterovirus 71 infected in human RD cells assessed as reduction in virus titer measured during single replication cycle by virus titer assay. It counts as functional, organism-based. An outline of the steps:
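RD cells (5 × 10^4 per well) cultured at 37 °C, 5% CO2. Next day, treated with compound at 0.00042-33.3 µg/mL in 10% FBS, 0.5% DMSO. After 2 h, infected with EV71 at MOI 1. Supernatants serially diluted 10^-1 to 10^-8 onto fresh cells. CPE scored at 72 hpi; TCID50 calculated by Reed-Muench.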

Take `Cc1cccc(C)c1NNC(=O)c1ccc(C(C)(C)C)cc1`: the CC50 (as a rule, the concentration giving 50% cytotoxicity) turned out to be 166000 nM in data set [1] and 188000 nM in the data set on RD [5]. The EC50 (usually the concentration that produces a half-maximal response) was 170 nM in the data set on Enterovirus A71 [2]; 1.6 nM in the data set with Coxsackievirus B1; 1.6 nM with Coxsackievirus B2; 420 nM with Enterovirus A71 [4]; 90 nM in the data set on Coxsackievirus B3; 5620 nM with Coxsackievirus B4. Moreover, the EC50 in the data set with Coxsackievirus B5 amounted to 3190 nM; in the data set on Coxsackievirus B6, 560 nM. Besides, the figures for the selectivity ratio in [3] and in [6] were 978 and 454, respectively.
Consider `Cc1cc(CCCCCCCOc2ccc(C3=NCCO3)cc2)on1` [DISOXARIL], for which the CC50 in data set [1] worked out at 148000 nM; in the data set on RD [5], 167000 nM. The EC50 in the data set with Enterovirus A71 [2] is 19500 nM; in the data set with Enterovirus A71 [4] it was 15300 nM. In addition, the selectivity ratio in data set [3] is 7.6; in data set [6], 10.9. Further, the outcome in the data set on Enterovirus A71 [7] was Active. Besides, the inhibition entry in the data set with RD [8] is “Active”.
For the compound `O=C(c1cccs1)N(Cc1ccc(Br)cc1)c1ccc(F)cc1`, in the data set on Enterovirus A71 [9], the EC50 worked out at 1420 nM.
In the case of `CN(C)c1ccc(C(=O)NNc2c(Cl)cccc2Cl)cc1`, the CC50 (in data set [1]; in the data set on RD [5]) was more than 247000 nM in each case. The EC50 in the data set on Enterovirus A71 [2] is 20 nM; with Coxsackievirus B1, 1.3 nM; in the data set on Coxsackievirus B2 it was 0.9 nM; in the data set on Enterovirus A71 [4], 30 nM; in the data set on Coxsackievirus B3, 950 nM; in the data set with Coxsackievirus B4, 2570 nM. The EC50 in the data set with Coxsackievirus B5 was found to be 2270 nM; in the data set with Coxsackievirus B6 it was 940 nM. The selectivity ratio is more than 12300 in data set [3] and more than 8230 in data set [6]. Also, the result in the data set on Enterovirus A71 [10] and in the data set on Enterovirus A71 [13] was Active. In addition, the Activity result in the data set on RD [11] is given as “Non-toxic”. For the same compound, in the data set with RD [12], the inhibition entry is “Active”.
For the compound `CC(C)S(=O)(=O)n1c(N)nc2ccc(/C(=N/O)c3ccccc3)cc21` [ENVIROXIME], the CC50 (in data set [1]; in the data set with RD [5]) was more than 223000 nM throughout. Further, the EC50 in the data set on Enterovirus A71 [2] was 150 nM; with Coxsackievirus B1 it was 750 nM; in the data set on Coxsackievirus B2, 150 nM; with Enterovirus A71 [4], 240 nM; in the data set with Coxsackievirus B3, 2480 nM; in the data set with Coxsackievirus B4, more than 186000 nM. Also, the results for the EC50 in the data set on Coxsackievirus B5 and with Coxsackievirus B6 were 120 nM and 100 nM, respectively. The selectivity ratio is more than 1490 in data set [3] and more than 950 in [6].
As to `CCCc1ccc(C(=O)NNc2c(C)cccc2Cl)cc1`, the CC50 was 80200 nM in data set [1] and 113000 nM in the data set on RD [5]. For the same compound, the results for the EC50 in the data set with Enterovirus A71 [2] and in the data set on Enterovirus A71 [4] were 920 nM and 2160 nM, respectively. Also, the figures for the selectivity ratio in data set [3] and in data set [6] were 87.2 and 52.4, respectively.
As to `Cc1ccc(C(=O)NNc2c(C)cccc2C)cc1`, the CC50 (in [1]; with RD [5]) was more than 315000 nM each time. Moreover, the EC50 in the data set with Enterovirus A71 [2] came out at 5310 nM; with Enterovirus A71 [4], 13600 nM. The selectivity ratio was more than 59.2 in data set [3] and more than 23.2 in data set [6].
Regarding `CCCc1ccc(C(=O)NNc2c(F)cccc2F)cc1`, the CC50 (in data set [1]; in the data set with RD [5]) was more than 276000 nM throughout. Also, the figures for the EC50 in the data set on Enterovirus A71 [2] and in the data set on Enterovirus A71 [4] were 27400 nM and 51400 nM, respectively. For the same compound, the selectivity ratio is more than 10.1 in data set [3] and more than 5.4 in data set [6].
Turning to `Cc1ccc(C(=O)NNc2c(Br)cccc2Br)cc1`, the CC50 in data set [1] worked out at 146000 nM; in the data set with RD [5], 163000 nM. For the same compound, the EC50 amounted to 10800 nM in the data set with Enterovirus A71 [2] and 24600 nM in the data set with Enterovirus A71 [4]. Further, the selectivity ratio in data set [3] is 13.5; in data set [6] it was 6.6.
For `CC(C)(C)c1ccc(C(=O)NNc2c(Br)cccc2Br)cc1`, the CC50 (in data set [1]; in the data set on RD [5]) was more than 188000 nM each time. Further, the EC50 in the data set on Enterovirus A71 [2] came to 80 nM; in the data set on Coxsackievirus B1, 2610 nM; with Coxsackievirus B2, 1570 nM; in the data set on Enterovirus A71 [4] it was 290 nM; in the data set on Coxsackievirus B3, 870 nM; with Coxsackievirus B4, 6520 nM. The values for the EC50 in the data set with Coxsackievirus B5 and with Coxsackievirus B6 were 980 nM and 920 nM, respectively. For the same compound, the results for the selectivity ratio in [3] and in data set [6] were more than 2350 and more than 641, respectively.
Regarding `CN(C)c1ccc(C(=O)NNc2c(Br)cccc2Br)cc1`, the CC50 (in data set [1]; in the data set on RD [5]) was more than 194000 nM throughout. Further, the EC50 amounted to 30 nM in the data set with Enterovirus A71 [2]; 5 nM with Coxsackievirus B1; 0.5 nM in the data set on Coxsackievirus B2; 70 nM with Enterovirus A71 [4]; 30 nM in the data set on Coxsackievirus B3; 340 nM in the data set with Coxsackievirus B4. Further, the EC50 in the data set on Coxsackievirus B5 turned out to be 60 nM; with Coxsackievirus B6, 20 nM. Also, the selectivity ratio in [3] is more than 6460; in [6] it was more than 2930.
In the case of `CCOc1ccc(C(=O)NNc2c(Cl)cccc2Cl)cc1`, the CC50 (in data set [1]; with RD [5]) was more than 246000 nM in each case. Also, the EC50 in the data set with Enterovirus A71 [2] is 330 nM; in the data set on Enterovirus A71 [4] it was 370 nM. Further, the figures for the selectivity ratio in data set [3] and in data set [6] were more than 746 and more than 665, respectively.
Turning to `CCc1ccc(C(=O)NNc2c(Cl)cccc2Cl)cc1`, the CC50 (in data set [1]; in the data set on RD [5]) was more than 259000 nM in each case. Moreover, the EC50 stood at 940 nM in the data set on Enterovirus A71 [2] and 1680 nM in the data set on Enterovirus A71 [4]. Besides, the selectivity ratio in data set [3] was more than 275; in [6], more than 154.
